What was measured:
Type in all cases: functional, cell-based
A2780 = experiment: Antiproliferative activity against human A2780 cells after 96 hrs by CellTiter-Glo luminescent cell viability assay; details: A2780, 96 h
U-937 = experiment: Antiproliferative activity against human U937 cells after 96 hrs by CellTiter-Glo luminescent cell viability assay; details: U-937, 96 h
Procedure, shortened: (§1)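 Cells were cultured with compound present continuously at 0.3–10000 nM, or without compound, for 96 h. Growth was read by ATP luminescence (CellTiter-Glo). IC50 is the concentration giving 50% growth inhibition versus untreated cells. Vinblastine served as the positive control. Two separate replicate experiments were run.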

MDA-MB-435 = experiment: Antiproliferative activity against human MDA-MB-435 cells after 96 hrs by CellTiter-Glo luminescent cell viability assay; details: MDA-MB-435, 96 h; procedure, shortened: as §1
[1] = Antiproliferative activity against human HS22T1 cells after 96 hrs by CellTiter-Glo luminescent cell viability assay; details: HS22T1, 96 h; procedure, shortened: as §1
HT-29 = experiment: Antiproliferative activity against human HT29 cells after 96 hrs by CellTiter-Glo luminescent cell viability assay; details: HT-29, 96 h; procedure, shortened: as §1

SMILES	IC50 (A2780) [nM]	IC50 (U-937) [nM]	IC50 (MDA-MB-435) [nM]	IC50 [1] [nM]	IC50 (HT-29) [nM]
CC(=O)O[C@]12OC[C@@]3(C)C(=O)C[C@@H](O)[C@@](C)([C@@H]13)[C@H]1[C@@H](O)[C@H](OC(=O)C(C)C)[C@@]3(C)[C@H](c4ccoc4)C[C@H]4O[C@]43[C@]1(C)C2=O [MALLEASTRONE C]	18000	–	–	–	–
CC[C@]1(O)C[C@@H]2CN(CCc3c([nH]c4ccccc34)[C@@](C(=O)OC)(c3cc4c(cc3OC)N(C)[C@H]3[C@@](O)(C(=O)OC)[C@H](OC(C)=O)[C@]5(CC)C=CCN6CC[C@]43[C@@H]65)C2)C1 [VINBLASTINE]	–	0.49	0.27	1.38	0.53
CC(=O)O[C@]12OC[C@@]3(C)C(=O)C=C[C@@](C)([C@@H]13)[C@H]1[C@@H](O)[C@H](OC(=O)C(C)C)[C@@]3(C)[C@H](c4ccoc4)C[C@H]4O[C@]43[C@]1(C)C2=O [MALLEASTRONE A]	490	200	410	240	240
CC[C@H](C)C(=O)O[C@H]1[C@H](O)[C@@H]2[C@@]3(C)C=CC(=O)[C@]4(C)CO[C@](OC(C)=O)(C(=O)[C@@]2(C)[C@@]25O[C@@H]2C[C@@H](c2ccoc2)[C@]15C)[C@H]34 [MALLEASTRONE B]	630	190	340	230	220

— ChEMBL document CHEMBL1144723, “Antiproliferative limonoids of a Malleastrum sp. from the Madagascar rainforest” (J Nat Prod, 2008)
